Data taken from ChEMBL document CHEMBL1134377, “New synthesis of benzo-delta-carbolines, cryptolepines, and their salts: in vitro cytotoxic, antiplasmodial, and antitrypanosomal activities of delta-carbolines, benzo-delta-carbolines, and cryptolepines” (J Med Chem, 2001).
Where a name gives a salt, the structure may show the parent alone.

Key:
Plasmodium falciparum [1] = assay: Selectivity index against Plasmodium falciparum; assay type: functional
Trypanosoma cruzi [2] = assay: Antitrypanosomal activity against Trypanosoma cruzi amastigotes; assay type: functional, organism-based
Plasmodium falciparum [3] = assay: Antiplasmodial activity against chloroquine-resistant Plasmodium falciparum K1; assay type: functional, organism-based
Outline: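 K1 strain kept in continuous culture on human erythrocytes. Asynchronous cultures (1% parasitemia, 1% final hematocrit) exposed to serial dilutions of drug (DMSO stocks; final DMSO ≤0.2%) for 24 h at 37 °C. 0.5 µCi [3H]hypoxanthine per well was then added for a further 24 h. Inhibition is incorporation versus untreated controls on the same plate. IC50 taken from concentration-response curves, mean ± SD of several independent experiments.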

Trypanosoma cruzi [4] = assay: Antitrypanosomal activity against Trypanosoma cruzi epimastigotes; assay type: functional, organism-based
Trypanosoma cruzi [5] = assay: Index of selectivity was determined in Trypanosoma cruzi; assay type: functional
Outline: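 Ratio of IC50 on L6 cells to IC50 on intracellular amastigote proliferation of T. cruzi.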

L6 = assay: In vitro cytotoxicity against L6 cells; assay type: functional, cell-based, Rattus norvegicus
Trypanosoma cruzi [6] = assay: Antitrypanosomal activity against (Trypanosoma cruzi) trypomastigotes (concentration of compound tested on trypomastigote motility); assay type: functional, organism-based
Outline: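 Tulahuen LacZ clone 4 trypomastigotes harvested from infected murine L6 muscle cell cultures; 2-fold drug dilutions from 200 to 1.5 µM, 48 h; motility scored by microscopy; value is concentration with no detectable motility effect, mean of 2 independent experiments.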

[7] = In vitro cell survival assay on cancer KB cell lines; assay type: functional, cell-based, Homo sapiens
Outline: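 KB oral epidermoid carcinoma cells in MEM with 10% FCS, 25 000 cells/well; serial dilutions (DMSO or water) added at plating; 3 days at 37 °C, 5% CO2; viability by neutral red uptake 8-16 h, SDS lysis, absorbance 540 nm.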

[8] = In vitro cytotoxicity against L6 cells

SMILES	IS (Plasmodium falciparum [1])	IC50 (Trypanosoma cruzi [2]; Trypanosoma cruzi) [µM]	IC50 (Plasmodium falciparum [3]; Plasmodium falciparum) [µM]	IC50 (Trypanosoma cruzi [4]; Trypanosoma cruzi) [µM]	IS (Trypanosoma cruzi [5])	IC50 (L6; Rattus norvegicus, L6) [µM]	IC50 (Trypanosoma cruzi [6]; Trypanosoma cruzi) [µM]	IC50 ([7]; Homo sapiens, KB) [µM]	IC50 ([7]; kb) [µM]	IC50 [8] [µM]	IC50 (Trypanosoma cruzi [2]) [µM]	IC50 (Plasmodium falciparum [3]) [µM]	IC50 (Trypanosoma cruzi [4]) [µM]	IC50 (L6; l6) [µM]	IC50 (Trypanosoma cruzi [6]) [µM]
c1csc(-c2cnc3c(c2)[nH]c2ccccc23)c1	3.2	8.4	16.8	6.8	6.4	54	200	–	–	–	–	–	–	–	–
C[n+]1c2ccccc2cc2[nH]c3ccccc3c21.O=S(=O)([O-])C(F)(F)F	24.5	0.125	0.33	1.3	64.8	8.1	50	–	–	–	–	–	–	–	–
CC(C)c1c2nc3ccccc3c-2n(C)c2ccccc12	10.6	–	2.2	–	–	23.8	–	6.5	–	–	–	–	–	–	–
Cc1c2nc3ccccc3c-2n(C)c2ccccc12	41.9	–	0.101	–	–	3.7	–	0.53	–	–	–	–	–	–	–
CCc1c2nc3ccccc3c-2[nH]c2ccccc12	0.7	5.7	30.9	2.8	3.8	21.5	6.25	40	–	–	–	–	–	–	–
CC(C)c1c2ccccc2[n+](C)c2c1[nH]c1ccccc12.O=S(=O)([O-])C(F)(F)F	12.6	3.3	1.3	0.73	4.6	15.1	12.5	–	6.4	–	–	–	–	–	–
Cc1c2ccccc2[n+](C)c2c1[nH]c1ccccc12	–	–	–	–	–	–	–	0.42	–	–	–	–	–	–	–
Cc1c2nc3ccccc3c-2[nH]c2ccccc12	0.25	4.7	74.6	3.9	4	18.9	25	40	–	–	–	–	–	–	–
c1ccc2nc(-c3cc[nH]c4c5ccccc5nc3-4)ccc2c1	2.6	6.4	16.3	26.4	6.5	41.6	100	–	–	–	–	–	–	–	–
CCc1c2ccccc2[n+](C)c2c1[nH]c1ccccc12	–	–	–	–	–	–	–	1.5	–	–	–	–	–	–	–
c1ccc(-c2cc[nH]c3c4ccccc4nc2-3)cc1	0.4	11.9	38.5	11.1	1.2	14.3	25	–	–	–	–	–	–	–	–
c1ccc2c(c1)[nH]c1cccnc12	2.2	23.5	104	23.2	9.7	229	100	–	–	–	–	–	–	–	–
c1ccc(-c2c[nH]c3c4ccccc4nc-3c2-c2ccccc2)cc1	>0.6	108	259	> 312	>1.5	> 156	100	–	–	–	–	–	–	–	–
Oc1ccc2[nH]c3cccnc3c2c1	4.2	122	56.5	129	1.9	235	200	–	–	–	–	–	–	–	–
Cc1c2ccccc2[n+](C)c2c1[nH]c1ccccc12.O=S(=O)([O-])C(F)(F)F	22.5	0.074	0.062	0.3	18.9	1.4	12.5	–	0.57	–	–	–	–	–	–
Cc1cc[nH]c2c3ccccc3nc1-2	1.8	10.4	45.6	6.6	7.9	82.4	100	–	–	–	–	–	–	–	–
Clc1c2nc3ccccc3c-2[nH]c2ccccc12	1.7	6.7	74.6	6.3	6.4	–	50	–	–	43.2	–	–	–	–	–
c1csc(-c2ccnc3c2[nH]c2ccccc23)c1	0.12	1.8	14.8	11.2	1	1.8	200	–	–	–	–	–	–	–	–
Cc1c(-c2ccccc2)c[nH]c2c3ccccc3nc1-2	0.9	1.9	23.6	2.3	11.2	21.3	6.25	–	–	–	–	–	–	–	–
c1ccc(-c2cc[nH]c3c4ccccc4nc2-3)nc1	2.3	18.8	33.1	58.4	4	75.1	25	–	–	–	–	–	–	–	–

SMILES	IS (Plasmodium falciparum [1])	IC50 (Trypanosoma cruzi [2]; Trypanosoma cruzi) [µM]	IC50 (Plasmodium falciparum [3]; Plasmodium falciparum) [µM]	IC50 (Trypanosoma cruzi [4]; Trypanosoma cruzi) [µM]	IS (Trypanosoma cruzi [5])	IC50 (L6; Rattus norvegicus, L6) [µM]	IC50 (Trypanosoma cruzi [6]; Trypanosoma cruzi) [µM]	IC50 ([7]; Homo sapiens, KB) [µM]	IC50 ([7]; kb) [µM]	IC50 [8] [µM]	IC50 (Trypanosoma cruzi [2]) [µM]	IC50 (Plasmodium falciparum [3]) [µM]	IC50 (Trypanosoma cruzi [4]) [µM]	IC50 (L6; l6) [µM]	IC50 (Trypanosoma cruzi [6]) [µM]
c1ccc(-c2c3nc4ccccc4c-3[nH]c3ccccc23)cc1	–	–	–	–	–	–	–	> 100	–	–	–	–	–	–	–
CC(C)c1c2ccccc2[n+](C)c2c1[nH]c1ccccc12	–	–	–	–	–	–	–	9.25	–	–	–	–	–	–	–
C[n+]1cccc2[nH]c3ccccc3c21.[Cl-]	> 138	192	1.6	428	>1	> 230	200	–	–	–	–	–	–	–	–
Cn1cccc2nc3ccccc3c1-2	>100	258	2.2	> 550	>1	> 220	200	–	–	–	–	–	–	–	–
Nc1ccccc1-c1c[nH]c2c3ccccc3nc-2c1	0.5	11.2	29.3	10.4	1.3	14.3	50	–	–	–	–	–	–	–	–
c1ccc(-c2c[nH]c3c4ccccc4nc-3c2)nc1	9.2	20.8	22.1	49.8	9.8	204	50	–	–	–	–	–	–	–	–
Cn1c2c3ccccc3nc-2c(-c2ccccc2)c2ccccc21	5.5	0.34	1.1	0.23	16.6	5.5	1.5	0.75	–	–	–	–	–	–	–
c1ccc(-c2c[nH]c3c4ccccc4nc-3c2)cc1	0.3	8.6	129	–	4.3	37.2	200	–	–	–	–	–	–	–	–
CCc1cc[nH]c2c3ccccc3nc1-2	0.7	12.2	66.8	21.4	3.7	44.9	50	–	–	–	–	–	–	–	–
Nc1ccccc1-c1cc[nH]c2c3ccccc3nc1-2	0.7	18.9	23.9	34.4	0.9	16.2	50	–	–	–	–	–	–	–	–
CC(C)c1c2nc3ccccc3c-2[nH]c2ccccc12	–	–	–	–	–	–	–	57	–	–	–	–	–	–	–
O=C(c1c2nc3ccccc3c-2[nH]c2ccccc12)c1c2nc3ccccc3c-2[nH]c2ccccc12	2.4	5.7	6.4	> 200	2.7	15.2	100	–	–	–	–	–	–	–	–
CCc1c2ccccc2[n+](C)c2c1[nH]c1ccccc12.O=S(=O)([O-])C(F)(F)F	14.1	0.39	0.48	0.34	17.4	6.8	50	–	–	–	–	–	–	–	–
C[n+]1cccc2[nH]c3ccccc3c21.O=S(=O)([O-])C(F)(F)F	>100	–	–	–	>1	–	–	–	–	–	199	1.5	> 300	> 150	100
CCc1c2nc3ccccc3c-2n(C)c2ccccc12	5.5	0.18	1.1	3.2	33	5.9	6.25	0.7	–	–	–	–	–	–	–
c1ccc2nc(-c3c[nH]c4c5ccccc5nc-4c3)ccc2c1	1.6	3.3	14.2	18.6	6.9	22.7	–	–	–	–	–	–	–	–	–
C[n+]1c2ccccc2c(-c2ccccc2)c2[nH]c3ccccc3c21.O=S(=O)([O-])C(F)(F)F	6.2	0.88	1.1	0.54	7.7	6.8	12.5	–	–	–	–	–	–	–	–
C[n+]1c2ccccc2cc2[n-]c3ccccc3c21 [CRYPTOLEPINE HYDROCHLORIDE]	–	–	–	–	–	–	–	–	1.75	–	–	–	–	–	–
C[n+]1c2ccccc2cc2[n-]c3ccccc3c21 [CRYPTOLEPINE]	–	–	–	–	–	–	–	1.5	–	–	–	–	–	–	–
c1ccc2nc3c(cc2c1)[nH]c1ccccc13 [QUINDOLINE]	1.3	14.2	36.2	8.7	3.4	48.6	50	45	–	–	–	–	–	–	–
